# Data published in ChEMBL document CHEMBL3085664, “Structure-activity relationship of imidazopyridinium analogues as antagonists of neuropeptide s receptor” (J Med Chem, 2013).
# How the values were obtained:
# [1] = biological target: T1, Neuropeptide S receptor (Homo sapiens, UniProt Q6W5P4); assay: Antagonist activity at neuropeptide S receptor (unknown origin) expressed in CHO cells assessed as inhibition of NPS-induced ERK activation after 20 mins by HTRF assay; type: cell-based
# T1 sequence (Q6W5P4 whole entry): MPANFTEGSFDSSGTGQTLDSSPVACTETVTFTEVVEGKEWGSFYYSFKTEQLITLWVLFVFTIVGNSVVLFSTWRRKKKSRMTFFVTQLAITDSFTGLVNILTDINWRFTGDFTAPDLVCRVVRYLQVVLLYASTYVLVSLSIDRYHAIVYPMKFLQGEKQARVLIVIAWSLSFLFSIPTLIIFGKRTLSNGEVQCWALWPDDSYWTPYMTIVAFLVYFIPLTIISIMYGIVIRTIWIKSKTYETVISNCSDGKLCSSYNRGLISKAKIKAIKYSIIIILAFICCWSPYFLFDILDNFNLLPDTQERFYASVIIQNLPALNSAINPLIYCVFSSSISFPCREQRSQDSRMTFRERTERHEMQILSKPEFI
# [2] = biological target: T1, Neuropeptide S receptor; assay: Antagonist activity at neuropeptide S receptor (unknown origin) expressed in CHO cells assessed as inhibition of NPS-induced calcium mobilization after 10 mins by fluorescence assay; type: functional, cell-based
# Procedure, shortened: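 CHO-NPSR cells, 2000/well in 1536-well plates, incubated overnight, then loaded with no-wash calcium dye for 1 h at 37°C. Compound in DMSO was added for 10 min. Baseline fluorescence was recorded 6 s at 1 Hz, then EC80 NPS in stimulation buffer was added and recording continued 4 min at 1 Hz on a kinetic reader. IC50 is the mean with SD of two independent experiments in duplicate.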
# [3] = biological target: T1, Neuropeptide S receptor; assay: Antagonist activity at neuropeptide S receptor (unknown origin) expressed in CHO cells assessed as cAMP level after 30 mins by […] assay; type: functional, cell-based
# Procedure, shortened: (§1)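 CHO cells stably expressing NPSR, 1800 cells/well in 1536-well format, seeded overnight at 37°C in medium without Geneticin. Stimulation buffer (PBS, 0.1% BSA, 0.05% Tween-20, 500µM Ro 20-1724, EC80 NPS) was added for 30 min at 37°C. cAMP was read by HTRF (d2-cAMP/cryptate anti-cAMP in lysis buffer, 30 min). IC50 is the mean with SD of two independent experiments, each run in duplicate.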
# [4] = biological target: T2, Neuropeptide S receptor (Homo sapiens) (UniProt Q6W5P4); assay: Antagonist activity at neuropeptide S receptor (unknown origin) expressed in CHO cells assessed as inhibition of NPS-induced ERK activation at 50 uM after 20 mins by HTRF assay relative to control; type: cell-based
# T2 sequence (whole entry): T1 sequence (Q6W5P4 whole entry)
# [5] = biological target: T1, Neuropeptide S receptor; assay: Antagonist activity at neuropeptide S receptor (unknown origin) assessed as intracellular calcium level by cell based assay; type: functional
# Procedure, shortened: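 CHO cells stably expressing NPSR were seeded at 2000 cells/well and incubated overnight at 37 °C, 5% CO2. They were loaded with no-wash calcium dye for 1 h, then preincubated with compound in DMSO for 10 min. Stimulation used NPS at EC80 in PBS/0.1% BSA/0.05% Tween-20 with 500 µM Ro 20-1724. Kinetic fluorescence was read at 1 Hz: 6 s baseline, then 4 min. IC50 is the mean ± SD of two independent experiments, each in duplicate.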
# [6] = biological target: T1, Neuropeptide S receptor; assay: Antagonist activity at neuropeptide S receptor (unknown origin) assessed as cAMP level by cell based assay; type: functional; procedure, shortened: as §1
# [7] = biological target: T1, Neuropeptide S receptor; assay: Displacement of [125I]Tyr10-NPS from neuropeptide S receptor (unknown origin)
# Procedure, shortened: (§2)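 Whole CHO cells stably expressing human NPSR at 90–95% confluency in 24-well plates. Cells were incubated with 0.15 nM [125I]Y10-NPS plus increasing compound or unlabeled NPS in DMEM/0.1% BSA, 20°C, 1.5 hr. Nonspecific binding was defined with 1 µM unlabeled human NPS. Cells were washed, lysed in 1 N NaOH and counted by liquid scintillation. IC50 from one experiment in duplicate.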
# [8] = biological target: T1, Neuropeptide S receptor; assay: Displacement of [125I]Tyr10-NPS from human neuropeptide S receptor expressed in CHO cells after 1.5 hrs by liquid scintillation counting; type: cell-based; procedure, shortened: as §2
# [9] = Metabolic stability in mouse liver microsomes assessed as compound remaining after 60 mins in presence NADPH; type: ADME, Microsome; conditions: read-out: Stability
# Procedure, shortened: (§3)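 Compound was incubated with mouse liver microsomes, and percent parent remaining was determined at 15, 30 and 60 min. Values are means from a single experiment run in duplicate.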
# [10] = Metabolic stability in mouse liver microsomes assessed as compound remaining after 15 mins in absence NADPH; type: ADME, Microsome; conditions: read-out: Stability; procedure, shortened: as §3
# [11] = Metabolic stability in mouse liver microsomes assessed as compound remaining after 15 mins in presence NADPH; type: ADME, Microsome; conditions: read-out: Stability; procedure, shortened: as §3
# [12] = Metabolic stability in mouse liver microsomes assessed as compound remaining after 30 mins in absence NADPH; type: ADME, Microsome; conditions: read-out: Stability; procedure, shortened: as §3
# [13] = Metabolic stability in mouse liver microsomes assessed as compound remaining after 60 mins in absence NADPH; type: ADME, Microsome; conditions: read-out: Stability; procedure, shortened: as §3
# [14] = Metabolic stability in mouse liver microsomes assessed as compound remaining after 30 mins in presence NADPH; type: ADME, Microsome; conditions: read-out: Stability; procedure, shortened: as §3
Compound,IC50 ([2]; read-out: IC50) [µM],IC50 ([3]; read-out: IC50) [µM],also measured
Cc1c(P(=S)(c2ccccc2)c2ccccc2)n2ccccc2[n+]1CCc1ccccc1,0.073,2.1,IC50 [1]: 0.016 µM
C[n+]1cc(P(=S)(c2ccccc2)c2ccccc2)n2ccccc21,2.5,39,inhibition [4]: < 50%
Cc1c(C(O)(c2ccccc2)c2ccccc2)n2ccccc2[n+]1C.O=C([O-])C(F)(F)F,–,–,IC50 ([2]; cho): Not Active
Cc1nc2ccccn2c1P(=S)(c1ccccc1)c1ccccc1,1,18,IC50 [1]: 0.0091 µM
c1ccc(P(c2ccccc2)c2cnc3ccccn23)cc1,35,–,IC50 ([3]; cho): Not Active
C[n+]1cc(C(O)(c2ccccc2)c2ccccc2)n2ccccc21.O=C([O-])C(F)(F)F,–,–,IC50 ([2]; cho): Not Active
Cc1c(P(=S)(c2ccccc2)c2ccccc2)n2ccccc2[n+]1C/C=C/c1ccc(Br)cc1,0.0057,0.17,–
Cc1nc2ccccn2c1C(O)(c1ccccc1)c1ccccc1,–,–,IC50 ([2]; cho): Not Active
O=C1c2ccccc2C(=O)C1(c1ccccc1)N1CCN(Cc2ccccc2)CC1,–,–,IC50 [5]: 0.027 µM
Cc1nc2ccccn2c1P(=O)(c1ccccc1)c1ccccc1,27,–,IC50 ([3]; cho): Not Active
OC(c1ccccc1)(c1ccccc1)c1cnc2ccccn12,–,–,IC50 ([2]; cho): Not Active
Cc1c(P(=S)(c2ccccc2)c2ccccc2)n2ccccc2[n+]1CCCCCc1ccccc1,0.013,0.71,IC50 [1]: 0.0062 µM
O=C(NCc1ccccc1)N1CCN2C(=O)OC(c3ccccc3)(c3ccccc3)C2C1 (stereo not given),–,–,IC50 [5]: 0.026 µM
COc1ccc(C2c3c(ccc4ccccc34)OC3N=CN(CCN4CCOCC4)C(=N)C32)cc1OC (stereo not given),–,–,IC50 [6]: 4.9 µM; IC50 [5]: 1.4 µM; IC50 [7]: 0.19 µM
O=P(c1ccccc1)(c1ccccc1)c1cnc2ccccn12,–,–,IC50 ([2]; cho): Not Active
Cc1c(P(=S)(c2ccccc2)c2ccccc2)n2ccccc2[n+]1C/C=C/c1ccc(F)c(Br)c1,0.045,0.84,–

Compound,IC50 ([2]; read-out: IC50) [µM],IC50 ([3]; read-out: IC50) [µM],also measured
S=P(c1ccccc1)(c1ccccc1)c1cnc2ccccn12,4.03,63,inhibition [4]: < 50%
Cc1c(P(=S)(c2ccccc2)c2ccccc2)n2ccccc2[n+]1C/C=C/c1cccc(Cl)c1,0.0092,0.22,–
Cc1c(P(=S)(c2ccccc2)c2ccccc2)n2ccccc2[n+]1C/C=C/c1ccc(Cl)cc1,0.0022,0.12,–
Cc1c(P(=S)(c2ccccc2)c2ccccc2)n2ccccc2[n+]1C/C=C/c1ccccc1Cl,0.0034,0.094,–
Cc1c(P(=S)(c2ccccc2)c2ccccc2)n2ccccc2[n+]1C/C=C/c1ccc(C(F)(F)F)cc1,0.0045,0.4,–
Cc1c(P(=S)(c2ccccc2)c2ccccc2)n2ccccc2[n+]1C/C=C/c1ccc(F)cc1,0.0034,0.071,–
Cc1c(P(=S)(c2ccccc2)c2ccccc2)n2ccccc2[n+]1Cc1ccccc1,0.032,1.3,IC50 [1]: 0.016 µM
COc1cccc(/C=C/C[n+]2c(C)c(P(=S)(c3ccccc3)c3ccccc3)n3ccccc32)c1,0.0032,0.11,–
Cc1c(P(=S)(c2ccccc2)c2ccccc2)c2ccccc2n1C,2.8,–,inhibition [4]: < 50%; IC50 ([3]; cho): Not Active
Cc1c(P(=S)(c2ccccc2)c2ccccc2)n2ccccc2[n+]1C/C=C/c1cccc(Br)c1,0.023,0.67,–
CCC(C)(CCN1CCOCC1)N(Cc1cc2ccccc2n(C)c1=O)C(=O)C1CCCCC1 (stereo not given),0.055,0.0012,IC50 [8]: 0.0067 µM; IC50 [1]: 0.011 µM; remaining at 1 h [9]: 0%; remaining at 0.25 h [10]: 103%; remaining at 0.25 h [11]: 0%; IC50 [7]: 0.0013 µM; remaining at 0.5 h [12]: 97%; remaining at 1 h [13]: 94%; remaining at 0.5 h [14]: 0%
Cc1ccc(/C=C/C[n+]2c(C)c(P(=S)(c3ccccc3)c3ccccc3)n3ccccc32)cc1,0.009,0.33,–
Cc1c(P(=S)(c2ccccc2)c2ccccc2)n2ccccc2[n+]1CCCc1ccccc1,< 0.0005,0.11,–
Cn1cc(P(=S)(c2ccccc2)c2ccccc2)c2ccccc21,7.3,–,IC50 ([3]; cho): Not Active
Cc1c(P(=S)(c2ccccc2)c2ccccc2)n2ccccc2[n+]1CCCCc1ccccc1,< 0.0005,0.94,IC50 [1]: 0.015 µM
Cc1c(P(=S)(c2ccccc2)c2ccccc2)n2ccccc2[n+]1C/C=C/c1ccc2ccccc2c1,0.064,1.3,–
